The source of these data is ChEMBL document CHEMBL1128173, “Synthesis and structure-activity relationships of substituted 1,4-dihydroquinoxaline-2,3-diones: antagonists of N-methyl-D-aspartate (NMDA) receptor glycine sites and non-NMDA glutamate receptors” (J Med Chem, 1995).

The nature of assay [1]: Selectivity for glycine site.
For assay [2], the target named is Glutamate receptor ionotropic, AMPA (Rattus norvegicus) (UniProt P19491+P19492+P19493+P19490). Briefly: Binding affinity against rat brain Non N-methyl-D-aspartate glutamate receptor glutamate site expressed in Xenopus oocyte. The method in brief: (§1)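 Oocytes expressing whole rat brain poly(A)+ RNA (~50 ng injected), voltage-clamped with two electrodes 3–10 days after injection and perfused with Ringer pH 7.4. Antagonist perfused ~30 s before agonist, with washout over 1–5 min. Non-NMDA IC50 estimated from partial (three- or four-point) concentration-inhibition curves fit to a logistic equation with a slope factor. Final DMSO 0.03–0.3%.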

The target in assay [3] is Glutamate receptor ionotropic, NMDA 1 (Rattus norvegicus) (UniProt P35439). Briefly: The compound was tested for binding affinity against NMDA receptor glycine site in Xenopus oocyte. The essentials:
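Xenopus stage V–VI oocytes injected with ~50 ng rat whole-brain poly(A)+ RNA; two-electrode voltage clamp at −70 mV, 3–10 days post-injection, frog Ringer pH 7.4. NMDA fixed at 100 µM, glycine 1 µM; antagonist pre-applied ~30 s with glycine. Amplitude read at the slow second-phase peak; IC50 from 3–4-point inhibition curves fit with slope factor.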

The species entered for assay [4] is Rattus norvegicus. The assay can be described thus: The compound was tested for binding affinity against Non N-methyl-D-aspartate glutamate receptor glutamate site expressed in Xenopus oocyte. The method in brief: as §1

As to `CC(=O)Nc1c(Cl)c(Cl)cc2nc(O)c(O)nc12`, the Selectivity in assay [1] is 23. The molecule further came in with a Kb in assay [2] of 5.57 µM.
`Oc1nc2ccccc2nc1O` displayed a Selectivity in assay [1] of 5.9. In addition, the Kb in assay [2] was 98.2 µM.
In the same order, the values of `Oc1nc2c(F)c(F)c(F)c(F)c2nc1O` are 8 and 26.6 µM.
In assay [1], `Oc1nc2cc(F)c(C(F)(F)F)cc2nc1O` came in with a Selectivity of 1.5. Besides, the Kb in assay [2] stood at 3.78 µM.
For `O=[N+]([O-])c1cc2nc(O)c(O)nc2cc1Cl`, in that order: 2.3 and 0.64 µM.
For the molecule `O=[N+]([O-])c1c(Cl)cc2nc(O)c(O)nc2c1[N+](=O)[O-]`, the Kb in assay [3] was 0.042 µM; in assay [4] it was 0.99 µM. For the same molecule, the Selectivity in assay [1] came out at 24.
Turning to `O=[N+]([O-])c1cc(Cl)cc2nc(O)c(O)nc12`, the Selectivity in assay [1] was 16. In assay [2], this molecule gave a Kb of 8.02 µM.
`O=[N+]([O-])c1ccc2nc(O)c(O)nc2c1` registered a Selectivity in assay [1] of 0.7. Further, the Kb in assay [2] was found to be 1.67 µM.
The molecule `O=[N+]([O-])c1c(Br)ccc2nc(O)c(O)nc12` had a Selectivity in assay [1] of 28. Besides, the Kb in assay [2] is 36.3 µM.
The molecule `Oc1nc2cc(C(F)(F)F)c(Cl)c(Cl)c2nc1O` came in with a Selectivity in assay [1] of 6.5. The molecule further showed a Kb in assay [2] of 1.23 µM.
With `Oc1nc2cc(F)c(F)c(Cl)c2nc1O`, the Selectivity in assay [1] worked out at 10. The Kb in assay [2] stood at 17.9 µM.
`Oc1nc2ccc(Cl)cc2nc1O` came in with a Selectivity in assay [1] of 6.3. This molecule showed a Kb in assay [2] of 16.4 µM.
In the same order, the values of `Oc1nc2cc(Cl)c(Cl)c(Br)c2nc1O` are 43 and 4.11 µM.
For `Oc1nc2cc(Br)c(C(F)(F)F)cc2nc1O`, in that order: 5.7 and 1.49 µM.
As to `Oc1nc2cc(Cl)cc(Cl)c2nc1O`, in assay [1], the Selectivity came to 13. In assay [2], the Kb was 9.27 µM.
For `O=[N+]([O-])c1c(F)c(F)cc2nc(O)c(O)nc12`, in that order: 19 and 6.01 µM.
In the same order, the values of `Oc1nc2cc(Cl)c(Br)cc2nc1O` are 16 and 5.7 µM.
For `O=[N+]([O-])c1c(Br)c(Cl)cc2nc(O)c(O)nc12`, in that order: 120 and 0.95 µM.
Molecule `Oc1nc2cc(Cl)c(Cl)cc2nc1O` returned a Selectivity in assay [1] of 13. The molecule further had a Kb in assay [2] of 4.81 µM.
The molecule `Oc1nc2cc(F)c(F)c(F)c2nc1O` displayed a Selectivity in assay [1] of 5.4. In assay [2], this molecule returned a Kb of 30.4 µM.
Consider `Oc1nc2cc(F)c(Cl)c(F)c2nc1O`, for which the Selectivity in assay [1] was determined as 7.3. For the same molecule, the Kb in assay [2] was 13.2 µM.
Molecule `Oc1nc2cc(Br)c(Br)cc2nc1O` showed a Selectivity in assay [1] of 19. Besides, the Kb in assay [2] turned out to be 4.05 µM.
Molecule `Oc1nc2cc(Cl)c(Cl)c(C(F)(F)F)c2nc1O` showed a Selectivity in assay [1] of 14. For the same molecule, the Kb in assay [2] stood at 2.66 µM.
In the case of `Oc1nc2cc(C(F)(F)F)cc(C(F)(F)F)c2nc1O`, in assay [1], the Selectivity worked out at 4.9. Also, in assay [2], the Kb was found to be 2.21 µM.
On to `O=[N+]([O-])c1c(Cl)c(Cl)c(Cl)c2nc(O)c(O)nc12`, for which the Selectivity in assay [1] stood at 11. The same molecule showed a Kb in assay [2] of 14.1 µM.
On to `Oc1nc2cc(Cl)c(Cl)c(Cl)c2nc1O`, for which, in assay [1], the Selectivity came to 51. In assay [2], the Kb was determined as 4.19 µM.
For `Oc1nc2cc(C(F)(F)F)cc(Cl)c2nc1O`, the Selectivity in assay [1] is 7.1. Further, the Kb in assay [2] was 3.7 µM.
`O=[N+]([O-])c1c(Br)c(C(F)(F)F)cc2nc(O)c(O)nc12`: the Selectivity in assay [1] is 17. The Kb in assay [2] was 0.47 µM.
`Oc1nc2cc(F)c(Cl)cc2nc1O` had a Selectivity in assay [1] of 4.5. The molecule further yielded a Kb in assay [2] of 10.8 µM.
In assay [1], `Oc1nc2cc(F)c(F)cc2nc1O` returned a Selectivity of 4.5. The molecule further returned a Kb in assay [2] of 21.5 µM.
In the case of `O=[N+]([O-])c1c(Cl)c(Br)cc2nc(O)c(O)nc12`, the Selectivity in assay [1] stood at 170. In assay [2], this molecule displayed a Kb of 1.24 µM.
The molecule `Oc1nc2ccc(Br)cc2nc1O` showed a Selectivity in assay [1] of 4.7. Further, the Kb in assay [2] came out at 11.2 µM.
With `O=[N+]([O-])c1c(F)c(Cl)c(F)c2nc(O)c(O)nc12`, the Selectivity in assay [1] is 23. The molecule further gave a Kb in assay [2] of 6.56 µM.
For `O=[N+]([O-])c1cccc2nc(O)c(O)nc12`, in that order: > 5.8 and > 100 µM.
Turning to `O=[N+]([O-])c1c(F)c(Br)cc2nc(O)c(O)nc12`, the Selectivity in assay [1] came to 35. This molecule also displayed a Kb in assay [2] of 1.4 µM.
For the molecule `O=[N+]([O-])c1c(C(F)(F)F)cc(Cl)c2nc(O)c(O)nc12`, the Kb in assay [2] is > 30 µM.
In assay [1], `Oc1nc2cc(Cl)cc(C(F)(F)F)c2nc1O` returned a Selectivity of 7.6. The Kb in assay [2] stood at 4.67 µM.
`O=[N+]([O-])c1c(Br)c(Br)cc2nc(O)c(O)nc12`: the Selectivity in assay [1] is 140. Also, in assay [4], the Kb came out at 0.89 µM.
`O=c1[nH]c2cc(Cl)c(Cl)c([N+](=O)[O-])c2[nH]c1=O` returned a Selectivity in assay [1] of 254. Besides, in assay [2], the Kb was determined as 1.5 µM.
Molecule `Nc1c(C(F)(F)F)cc(Cl)c2nc(O)c(O)nc12` came in with a Kb in assay [2] of 63.4 µM.
For the molecule `Nc1c(Br)c(Br)cc2nc(O)c(O)nc12`, in assay [1], the Selectivity worked out at 66. In assay [2], this molecule returned a Kb of 3.32 µM.
With `Oc1nc2cc(Br)cc(Br)c2nc1O`, the Selectivity in assay [1] came out at 6.8. This molecule also gave a Kb in assay [2] of 6.01 µM.
In the same order, the values of `O=[N+]([O-])c1c(F)c(Cl)cc2nc(O)c(O)nc12` are 81 and 1.61 µM.
For `Oc1nc2cc(C(F)(F)F)cc(Br)c2nc1O`, in that order: 4.2 and 4.29 µM.
In the same order, the values of `O=[N+]([O-])c1c(Cl)c(C(F)(F)F)cc2nc(O)c(O)nc12` are 15 and 0.55 µM.
With `Nc1c(Cl)c(Cl)cc2nc(O)c(O)nc12`, the Selectivity in assay [1] was found to be 88. Besides, in assay [2], the Kb turned out to be 5.19 µM.
For the molecule `O=[N+]([O-])c1cc(C(F)(F)F)cc2nc(O)c(O)nc12`, in assay [1], the Selectivity was 13. The Kb in assay [2] was determined as 4.13 µM.
Take `Oc1nc2cc(Br)cc(C(F)(F)F)c2nc1O`: the Selectivity in assay [1] stood at 14. This molecule yielded a Kb in assay [2] of 3.4 µM.
In the same order, the values of `Oc1nc2cc(Cl)c(C(F)(F)F)cc2nc1O` are 9.8 and 2.55 µM.
In the same order, the values of `O=[N+]([O-])c1c(Br)c(F)cc2nc(O)c(O)nc12` are 35 and 3.45 µM.
Take `O=[N+]([O-])c1c(Cl)ccc2nc(O)c(O)nc12`: the Selectivity in assay [1] was 74. Besides, in assay [2], the Kb turned out to be 36.4 µM.
In turn, `Oc1nc2cc(F)cc(C(F)(F)F)c2nc1O` displayed a Selectivity in assay [1] of 4.8. This molecule displayed a Kb in assay [2] of 16.3 µM.
